From ChEMBL document CHEMBL4371062, “Synthesis, biological evaluation and molecular docking study of 1,2,3-1H-triazoles having 4H-pyrano[2,3-d]pyrimidine as potential Mycobacterium tuberculosis protein tyrosine phosphatase B inhibitors” (Bioorg Med Chem Lett, 2019)
Values after ≈ are worked out from the molar mass of the structure shown. Active and inactive are the calls of the source. The rule behind the calls is not given here.

Legend:
[1] = molecular target: T1, Phosphotyrosine protein phosphatase (Mycobacterium tuberculosis, UniProt A0A045ISB3); experiment: Inhibition of Mycobacterium tuberculosis PTPB using pNPP as substrate preincubated for 15 mins followed by substrate addition and measured after 2 to 6 mins
T1 sequence (A0A045ISB3 whole entry): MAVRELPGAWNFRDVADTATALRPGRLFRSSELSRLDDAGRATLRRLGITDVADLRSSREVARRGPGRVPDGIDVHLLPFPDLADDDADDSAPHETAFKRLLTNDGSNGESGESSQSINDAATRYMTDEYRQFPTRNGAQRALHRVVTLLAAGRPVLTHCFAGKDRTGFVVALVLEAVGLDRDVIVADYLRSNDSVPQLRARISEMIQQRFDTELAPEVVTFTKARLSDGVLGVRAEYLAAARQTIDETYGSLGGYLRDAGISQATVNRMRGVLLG
Summary of the method: (§1)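 Recombinant M. tuberculosis PtpB, cloned, expressed and purified as previously described, assayed with p-nitrophenyl phosphate as substrate. IC50 is the mean of three independent experiments.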

[2] = molecular target: T2, Phosphotyrosine protein phosphatase (Mycobacterium tuberculosis) (UniProt A0A045ISB3); experiment: Inhibition of Mycobacterium tuberculosis PTPB up to 100 uM using pNPP as substrate preincubated for 15 mins followed by substrate addition and measured after 2 to 6 mins; summary of the method: as §1
T2 sequence (whole entry): T1 sequence (A0A045ISB3 whole entry)

[3] = molecular target: T2, Phosphotyrosine protein phosphatase (Mycobacterium tuberculosis); experiment: Ratio of IC50 for inhibition of Mycobacterium tuberculosis PTPB to Ki for competitive inhibition of Mycobacterium tuberculosis PTPB
[4] = molecular target: T1, Phosphotyrosine protein phosphatase; experiment: Competitive inhibition of Mycobacterium tuberculosis PTPB using varying levels of pNPP as substrate preincubated for 15 mins followed by substrate addition and measured after 2 to 6 mins by Lineweaver-burk plot analysis
Summary of the method: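 Substrate pNPP was varied at fixed inhibitor levels of 0, 1, 1.5, 2, 3 and 4 µM, with p-nitrophenol release treated by Michaelis-Menten kinetics. Mechanism was judged from Lineweaver-Burk double-reciprocal plots (1/Vmax y-intercept, KMapp/Vmax slope, −1/KMapp x-intercept). Ki was derived from these plots.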

[5] = Antioxidant activity assessed as ABTS radical scavenging activity by measuring trolox equivalent antioxidant capacity after 6 mins by UV/Vis spectrophotometric analysis; type: functional
[6] = system: Mycobacterium tuberculosis; experiment: Antitubercular activity against Mycobacterium tuberculosis H37Rv assessed as reduction in relative light units at 5 ug/ml after 72 hrs by luciferase reporter phage assay relative to control; type: functional
[7] = system: Mycobacterium tuberculosis; experiment: Antitubercular activity against Mycobacterium tuberculosis H37Rv assessed as reduction in relative light units at 25 ug/ml after 72 hrs by luciferase reporter phage assay relative to control; type: functional
[8] = system: Mycobacterium tuberculosis; experiment: Antitubercular activity against Mycobacterium tuberculosis H37Rv at 100 ug/ml after 28 days by Lowensteine-Jensen method relative to control; type: functional; conditions: 672 h
[9] = system: Plasmodium falciparum; experiment: Antimalarial activity against synchronized ring stage of Plasmodium falciparum measured after 48 hrs; type: functional, organism-based

SMILES | IC50 [1] | further results
CCOC(=O)C1=C(C)Oc2nc(C)n(Cc3cn([C@@H]4O[C@H](COC(C)=O)[C@@H](OC(C)=O)[C@H](OC(C)=O)[C@H]4OC(C)=O)nn3)c(=O)c2C1c1ccc(N(C)C)cc1 (stereo not given in full) | 32 µM | 
CCOC(=O)C1=C(C)Oc2nc(C)n(Cc3cn([C@@H]4O[C@H](COC(C)=O)[C@@H](OC(C)=O)[C@H](OC(C)=O)[C@H]4OC(C)=O)nn3)c(=O)c2C1c1cccc(Cl)c1 (stereo not given in full) | 9.52 µM | 
CCOC(=O)C1=C(C)Oc2nc(C)n(Cc3cn([C@@H]4O[C@H](COC(C)=O)[C@@H](OC(C)=O)[C@H](OC(C)=O)[C@H]4OC(C)=O)nn3)c(=O)c2C1c1cc(OC)c(O)c(OC)c1 (stereo not given in full) | 2.22 µM | 
CCOC(=O)C1=C(C)Oc2nc(C)n(Cc3cn([C@@H]4O[C@H](COC(C)=O)[C@@H](OC(C)=O)[C@H](OC(C)=O)[C@H]4OC(C)=O)nn3)c(=O)c2C1c1ccccc1[N+](=O)[O-] (stereo not given in full) | 35.1 µM | 
CCOC(=O)C1=C(C)Oc2nc(C)n(Cc3cn([C@@H]4O[C@H](COC(C)=O)[C@@H](OC(C)=O)[C@H](OC(C)=O)[C@H]4OC(C)=O)nn3)c(=O)c2C1c1ccccc1 (stereo not given in full) | 47 µM | 
CCOC(=O)C1=C(C)Oc2nc(C)n(Cc3cn([C@@H]4O[C@H](COC(C)=O)[C@@H](OC(C)=O)[C@H](OC(C)=O)[C@H]4OC(C)=O)nn3)c(=O)c2C1c1ccc(Br)cc1 (stereo not given in full) |  | inhibition [2]: inactive; Ratio [3]: 1.23; Ki [4]: 1.8 µM
CCOC(=O)C1=C(C)Oc2nc(C)n(Cc3cn([C@@H]4O[C@H](COC(C)=O)[C@@H](OC(C)=O)[C@H](OC(C)=O)[C@H]4OC(C)=O)nn3)c(=O)c2C1c1ccc(OC)cc1 (stereo not given in full) | 29 µM | 
CCOC(=O)C1=C(N)Oc2[nH]c(=O)[nH]c(=O)c2C1[C@H](O)[C@@H](O)[C@H](O[C@H]1O[C@H](CO)[C@@H](O)[C@H](O)[C@H]1O)[C@H](O)CO (stereo not given in full) |  | Activity [5]: 5.24 µM
CCOC(=O)C1=C(C)Oc2nc(C)n(Cc3cn([C@@H]4O[C@H](COC(C)=O)[C@@H](OC(C)=O)[C@H](OC(C)=O)[C@H]4OC(C)=O)nn3)c(=O)c2C1c1ccc(Cl)cc1 (stereo not given in full) | 35.3 µM | 
CCOC(=O)C1=C(C)Oc2nc(C)n(Cc3cn([C@@H]4O[C@H](COC(C)=O)[C@@H](OC(C)=O)[C@H](OC(C)=O)[C@H]4OC(C)=O)nn3)c(=O)c2C1c1ccc(O)c(OCC)c1 (stereo not given in full) | 7.94 µM | 
CCOC(=O)C1=C(C)Oc2nc(C)n(Cc3cn([C@@H]4O[C@H](COC(C)=O)[C@@H](OC(C)=O)[C@H](OC(C)=O)[C@H]4OC(C)=O)nn3)c(=O)c2C1c1ccccc1OC (stereo not given in full) | 35 µM | 
CCOC(=O)C1=C(C)Oc2nc(C)n(Cc3cn([C@@H]4O[C@H](COC(C)=O)[C@@H](OC(C)=O)[C@H](OC(C)=O)[C@H]4OC(C)=O)nn3)c(=O)c2C1c1cc(OC)c(O)c([N+](=O)[O-])c1 (stereo not given in full) | 1.56 µM | 
CCOC(=O)C1=C(C)Oc2nc(C)n(Cc3cn([C@@H]4O[C@H](COC(C)=O)[C@@H](OC(C)=O)[C@H](OC(C)=O)[C@H]4OC(C)=O)nn3)c(=O)c2C1c1cccc([N+](=O)[O-])c1 (stereo not given in full) | 45 µM | 
CCOC(=O)C1=C(C)Oc2nc(C)n(Cc3cn([C@@H]4O[C@H](COC(C)=O)[C@@H](OC(C)=O)[C@H](OC(C)=O)[C@H]4OC(C)=O)nn3)c(=O)c2C1c1ccc(OCC)c(O)c1 (stereo not given in full) | 3.53 µM | 
CCOC(=O)C1=C(C)Oc2nc(C)n(Cc3cn([C@@H]4O[C@H](COC(C)=O)[C@@H](OC(C)=O)[C@H](OC(C)=O)[C@H]4OC(C)=O)nn3)c(=O)c2C1c1ccc([N+](=O)[O-])cc1 (stereo not given in full) | 33 µM | 
CCOC(=O)C1=C(C)Oc2nc(C)n(Cc3cn([C@@H]4O[C@H](COC(C)=O)[C@@H](OC(C)=O)[C@H](OC(C)=O)[C@H]4OC(C)=O)nn3)c(=O)c2C1c1cccc(OC)c1 (stereo not given in full) | 28.2 µM | 
CCOC(=O)C1=C(C)Oc2nc(C)n(Cc3cn([C@@H]4O[C@H](COC(C)=O)[C@@H](OC(C)=O)[C@H](OC(C)=O)[C@H]4OC(C)=O)nn3)c(=O)c2C1c1ccc(Cl)cc1Cl (stereo not given in full) | 44 µM | 
CC(=O)OC[C@H]1O[C@@H](OCc2cn(Cc3ccc4ccccc4n3)nn2)[C@H](OC(C)=O)[C@@H](OC(C)=O)[C@H]1OC(C)=O |  | inhibition at 5 µg/mL [6]: 76%; inhibition at 25 µg/mL [7]: 78%
CCOC(=O)C1=C(C)Oc2nc(C)n(Cc3cn([C@@H]4O[C@H](COC(C)=O)[C@@H](OC(C)=O)[C@H](OC(C)=O)[C@H]4OC(C)=O)nn3)c(=O)c2C1c1cc(OC)cc(OC)c1 (stereo not given in full) | 32.5 µM | 
CCOC(=O)C1=C(C)Oc2nc(C)n(Cc3cn([C@@H]4O[C@H](COC(C)=O)[C@@H](OC(C)=O)[C@H](OC(C)=O)[C@H]4OC(C)=O)nn3)c(=O)c2C1c1ccc(O)c(OC)c1 (stereo not given in full) | 7.51 µM | 
CCOC(=O)C1=C(C)Oc2nc(C)n(Cc3cn([C@@H]4O[C@H](COC(C)=O)[C@@H](OC(C)=O)[C@H](OC(C)=O)[C@H]4OC(C)=O)nn3)c(=O)c2C1c1ccc(O)cc1 (stereo not given in full) | 35.3 µM | 
CCOC(=O)C1=C(C)Oc2nc(C)n(Cc3cn([C@@H]4O[C@H](COC(C)=O)[C@@H](OC(C)=O)[C@H](OC(C)=O)[C@H]4OC(C)=O)nn3)c(=O)c2C1c1cccc(O)c1 (stereo not given in full) | 35.9 µM | 
CCOC(=O)C1=C(C)Oc2nc(C)n(Cc3cn([C@@H]4O[C@H](COC(C)=O)[C@@H](OC(C)=O)[C@H](OC(C)=O)[C@H]4OC(C)=O)nn3)c(=O)c2C1c1ccc(C(C)C)cc1 (stereo not given in full) |  | inhibition [2]: inactive; Ratio [3]: 1.42; Ki [4]: 1.1 µM
CCOC(=O)C1=C(C)Oc2nc(C)n(Cc3cn([C@@H]4O[C@H](COC(C)=O)[C@@H](OC(C)=O)[C@H](OC(C)=O)[C@H]4OC(C)=O)nn3)c(=O)c2C1c1ccc(C)cc1 (stereo not given in full) |  | inhibition [2]: inactive; Ratio [3]: 1.63; Ki [4]: 2.16 µM
CCOC(=O)C1=C(N)Oc2[nH]c(=O)[nH]c(=O)c2C1c1c(C)nn(-c2ccccc2)c1-n1ccnc1 (stereo not given) |  | inhibition at 100 µg/mL [8]: 92%; IC50 [9]: 0.062 µg/mL (≈ 0.13 µM)
CCOC(=O)C1=C(C)Oc2nc(C)n(Cc3cn([C@@H]4O[C@H](COC(C)=O)[C@@H](OC(C)=O)[C@H](OC(C)=O)[C@H]4OC(C)=O)nn3)c(=O)c2C1c1ccccc1O (stereo not given in full) | 29 µM | 
CCOC(=O)C1=C(C)Oc2nc(C)n(Cc3cn([C@@H]4O[C@H](COC(C)=O)[C@@H](OC(C)=O)[C@H](OC(C)=O)[C@H]4OC(C)=O)nn3)c(=O)c2C1c1ccccc1Cl (stereo not given in full) | 33.2 µM | 
